Among the data in ChEMBL document CHEMBL4513216, “Probing the Open Global Health Chemical Diversity Library for Multistage-Active Starting Points for Next-Generation Antimalarials” (ACS Infect Dis, 2020) are cytotoxicity values, retold here.

The data set can be described thus: Toxicity liver stage against HepG2, at 10uM. It counts as cell-based. On the set-up: test concentration 10 uM, cell line HepG2-A16-CD81EGFP. To be noted: human, HepG2-A16-CD81EGFP cells; read-out: INHIBITION
Put shortly:
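Uninfected HepG2-A16-CD81EGFP cells, 3 × 10^3 per well, 1536-well, plated on prespotted compound at 10 μM final, parasite-free screening media added to match infected plates; puromycin 10 μM positive, DMSO 0.5% negative; run in parallel with 48 h PbLuc assay at 37 °C, 5% CO2; viability by CellTiter-Glo luminescence, normalized to controls.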
`COCC1CC2(CCN(CC3CC3)CC2)CN1Cc1ccccn1` (configuration not stated): the cytotoxicity at 10 µM is -97.4%. Under `CCc1nc(CN(C(C)=O)C2CCN(Cc3cnc(C)cn3)C2)no1` (configuration not stated) stands -4.51%. Under `CN1CCN(C(=O)C2CCCN(c3cccnn3)C2)CC1` (configuration not stated) stands -10.8%; under `Cc1cc(C)n(C2CN(CC(=O)N(C)Cc3ccsc3)C2)n1`, -0.912%; under `O=C(Cn1c(=O)oc2ccccc21)NCC1(O)CCc2ccccc21` (configuration not stated), -17.2%. Under `CC(C)CN1CCC(NC(=O)NCCC(=O)NCc2ccccc2)CC1` stands 1.64%; under `O=C(NCc1cnn2ccccc12)NC1CCCC1`, -2.91%; under `c1cnn(Cc2nnc(C3CCN(C4CCOCC4)CC3)n2C2CC2)c1`, -15.2%. Consider `Cc1cc(C)c2nc(CN(C)C(C)c3ccncn3)cc(O)c2c1` (configuration not stated), for which the cytotoxicity at 10 µM was 4.11%. Regarding `CC(Nc1cccc(CN2CCOC2=O)c1)C(=O)Nc1ccccc1` (configuration not stated), the cytotoxicity at 10 µM is -6.42%.

Take `Cn1cc(CCNC(=O)NCc2nnc3n2CCC3)cn1`: the cytotoxicity at 10 µM was -6.08%. Under `N#CC1(NC(=O)COc2cc(Cl)cc(Cl)c2)CCSC1` (configuration not stated) stands 7.95%; under `Cc1nc(CCNCc2c(C)nn(C)c2N2CCOCC2)cs1`, -11.5%; under `O=C(c1ccco1)N1Cc2nccn2CC(Cn2ncccc2=O)C1` (configuration not stated), 5.09%. In the case of `c1cnc(N2CCC(OCC3CCCCO3)CC2)nc1` (configuration not stated) it was -11.4%; in that of `OCCN1CCN(Cc2coc(-c3ccc(Cl)cc3)n2)CC1`, -13.6%; in that of `Cc1cc(CN2CCN(C(=O)NC(C)c3cccnc3)CC2)no1` (configuration not stated), -11.8%. Turning to `Cc1cc(C)n(CCNCc2cc(-c3ccc(Cl)cc3)c[nH]c2=O)n1`, the cytotoxicity at 10 µM was -2.38%.

On to `CC(C)N(C)Cc1ccccc1CNc1ccc2nncn2n1`, for which the cytotoxicity at 10 µM came to 0.425%. In the case of `Cc1cc(C)n(CC(=O)N(CC2CN(C)CCO2)c2nccs2)n1` (configuration not stated), the cytotoxicity at 10 µM is -5.85%.

With `Cn1c(=O)c2cc(C(=O)NCCOc3ccccc3)ccc2n(C)c1=O`, the cytotoxicity at 10 µM was -4.69%.

In the case of `CC(C)(C)CN1Cc2cc3c(cc2NCCC1=O)OCO3`, the cytotoxicity at 10 µM is -84.3%. `CCCS(=O)(=O)N1CCC2(CCN(Cc3cccc(F)c3)C2=O)C1` (configuration not stated): the cytotoxicity at 10 µM turned out to be 8.07%. In the case of `Cc1nn(C)c(C)c1NC(=O)CCn1ncc2c(C)cccc21` it was -10.8%; in that of `COCCN1CCc2onc(C(c3ccccc3)c3ccccc3)c2C1`, -7.35%.

On to `Cn1ncc(Cl)c1C(=O)NCCN1CCC(O)(c2ccc(F)cc2)CC1`, for which the cytotoxicity at 10 µM turned out to be 4.71%. Under `O=C1CC(c2ccccc2F)c2c(n(C3CCCC3)[nH]c2=O)N1` (configuration not stated) stands -5.07%; under `CNC(=O)c1cccc(CCNc2ccc(C#N)cn2)c1`, -3.67%; under `O=C1Nc2ccccc2C12CCCN(Cc1ccncc1)C2` (configuration not stated), 4.32%.

In the case of `COc1ccnc(N2CCN(C(=O)c3csc(C4CC4)n3)CC2)n1`, the cytotoxicity at 10 µM was 4.85%. In the case of `Cc1nc(Cn2c3c(ccc2=O)CC(N)CC3)cs1` (configuration not stated) it was 1.88%; in that of `Cc1ncc2c(c1-c1noc(-c3cscn3)n1)CCNC2`, -3.37%.

With `CCC(Nc1ccc(Oc2cccc(C#N)c2)cc1)C(N)=O` (configuration not stated), the cytotoxicity at 10 µM came out at 35.2%. In the case of `CCC(O)CN1CCN(C(=O)CCSC)CC1` (configuration not stated) it was -3.5%; in that of `Cc1ncc(C(=O)N2CCCC(C(=O)CCc3ccccc3)C2)s1` (configuration not stated), 19.4%. Take `Cc1ncncc1C(=O)Nc1cnn(CC(=O)NC2CCCC2)c1`: the cytotoxicity at 10 µM was 4.88%.

Consider `COc1cccc(Cn2c(C)c(C)oc2=O)c1OC`, for which the cytotoxicity at 10 µM is -2.34%. In the case of `O=C(NCCSc1ccccc1)[C@H]1CNC[C@H](C(=O)N2CCOCC2)C1` it was -1.97%; in that of `Cc1cc(C2CCCN(Cc3ncc(C)o3)C2)n[nH]1` (configuration not stated), 4.63%. Consider `CCOCc1ccc(NC(=O)C(C)C)cc1`, for which the cytotoxicity at 10 µM came to 2.25%. Under `Cc1cc(C(=O)Nc2ccc(N3CCCC3)cn2)ccc1-n1cncn1` stands 19.8%; under `Cn1ccnc1CN1CCCN(C(=O)c2ccc3ccccc3c2)CC1`, -8.66%. In the case of `Cc1nc2ccc(CN3CC4(CCOC4)CCC3=O)cc2[nH]1` (configuration not stated) it was 11.7%; in that of `OC[C@@H]1CCCN1Cc1cn(C2CCN(C3CCCC3)CC2)nn1`, -3.73%.

Turning to `Nc1ncc(C(=O)N2CCC3(CCCO3)CC2)c(-c2ccccc2)n1`, the cytotoxicity at 10 µM is -156%.

With `COCCN1CCC(CN(C)c2nc3c(s2)c(C)nn3C)C1` (configuration not stated), the cytotoxicity at 10 µM is -4.36%. In the case of `COc1cc(F)c(-n2cnc(CCNC(C)=O)c2)cc1F` it was -12.1%. Under `Cc1cccc(CSc2nnc(C)n2CC(N)=O)c1` stands -4.46%.

As to `CN(C)C(=O)c1ccc2c(c1)N(C)C(CC(=O)NCCC(C)(C)C)CO2` (configuration not stated), the cytotoxicity at 10 µM was -0.8%. Under `Cc1cnc(CNC(=O)N(Cc2ccccc2)CC(C)(C)O)s1` stands -3.22%. Under `O=C(NCc1ccccc1)c1nn(C2CCS(=O)(=O)C2)c2c1CCCC2` (configuration not stated) stands 5.92%; under `O=C(NCC1CCN(c2ncccn2)CC1)c1cnccn1`, 2.84%; under `O=S(=O)(C1CC1)N1CCn2c(Cn3cncn3)cnc2C1`, 12.2%.

As to `O=C(NCCc1nnc2n1CCC2)NCC1(c2cccc(F)c2)CC1`, the cytotoxicity at 10 µM was -7.94%. In the case of `CN(C)C(=O)N1CCN(C(=O)c2cccc(Cl)c2)CC2(CNC(=O)C2)C1` (configuration not stated) it was 7.61%; in that of `Clc1cc(N2CCC(N3CCCC3)CC2)nc2[nH]ccc12`, -0.77%. In the case of `Cc1ccnc(NCCSc2nccn2C)n1` it was -42%; in that of `CCN(C)C(C(=O)Nc1ccc2c(c1)CCC(=O)N2)c1ccccc1` (configuration not stated), -1.45%. For `CC(C)c1ncncc1C(=O)NCCN1CCCC1`, the cytotoxicity at 10 µM was -9.91%.

For the molecule `CC(C)NC(=O)N1CCN(C(=O)NC(C)C)CC2(CNC(=O)C2)C1`, the cytotoxicity at 10 µM stood at 3.3%. Under `OCC1CCCCN1Cc1cc(O)c2cccc(F)c2n1` (configuration not stated) stands -0.357%; under `O=C1CCSCC(C(=O)N2CCCC2)N1` (configuration not stated), -9.83%. In the case of `CN(Cc1cccc(-n2cccn2)c1)Cc1cccs1` it was -7.54%; in that of `Cc1nc(C2CCCN2C(=O)c2cc3c(s2)CCC3)no1` (configuration not stated), -6.82%. Under `CC(C)c1nn(C)c(N(C)C)c1CNCc1ccccc1CO` stands -9.89%; under `FC(F)(F)c1ccnc(N2CCCN(Cc3ccccn3)CC2)n1`, -3.5%; under `CN1CCN(CC2CC2)C(=O)C12CCN(C(=O)CC(F)(F)F)CC2`, 8.75%. In the case of `Cc1cccc(CN2C[C@@H]3C[C@H](C(=O)NCc4cccnc4)[C@H](C2)O3)c1`, the cytotoxicity at 10 µM is -5.98%. Under `COCc1ncn2c1CN(S(=O)(=O)c1cccc(OC)c1)CC2` stands 3.47%; under `Cc1nc(-c2ccncc2)ncc1C(C)NC(=O)Cn1ccccc1=O` (configuration not stated), 4.01%; under `CS(=O)(=O)N[C@H]1COC[C@@H]2CN(Cc3ccco3)C[C@@H]21`, 9.12%. Under `Cc1cc(N2CCCC(O)(CN(C)C)C2)c2cc3c(cc2n1)OCO3` (configuration not stated) stands 0.935%; under `CN(CCC#N)C(=O)CN1CCC(c2cc3ccccc3[nH]2)CC1`, 4.35%. Under `CC(C)Cc1ncc2c(n1)CN(C(=O)c1ccc(CN3CCCC3)o1)C2` stands -1.66%; under `Cc1c(CNC2CCN(c3ccccc3OC(F)F)C2)cnn1C` (configuration not stated), -1.77%. `Cc1nc2c(C)cccc2cc1C(=O)N1CCC2(CCN(C)CC2)C1`: the cytotoxicity at 10 µM was -4.39%. Under `COCCNC(=O)N1CCN(c2cc(F)ccc2F)CC1` stands -5.95%; under `CC(=O)N1CCCCC1c1nc(C)cc(-c2ccccc2C(=O)O)n1` (configuration not stated), -12.8%; under `CN1CCN(c2cc(CCNC(=O)C3CCC3)nc(C3CC3)n2)CC1`, 0.462%. In the case of `Cc1cc(C)n(C2CCCN(C(=O)CCCc3ccccn3)C2)n1` (configuration not stated) it was -16.3%; in that of `CCN1CC2(CCN(C(=O)C3CSC(C)(C)C(=O)N3)CC2)CC1=O` (configuration not stated), 1.72%; in that of `Cc1cnn(C2CN(CC(=O)NCCc3ccsc3)C2)c1`, -3.86%. Regarding `Cc1cc(C)n(-c2ccc(C(=O)NCC(c3cccs3)N(C)C)cc2)n1` (configuration not stated), the cytotoxicity at 10 µM was found to be 4.58%. In the case of `CCc1nc(CN(C)CC(=O)NC(C)C)cs1` it was 1.48%; in that of `Cc1cc(CNc2cccc(C(=O)N(C)c3ccccc3)c2)no1`, 2.95%; in that of `CS(=O)(=O)NCC1CCCCN1C(=O)c1ccc(Br)s1` (configuration not stated), 1.58%.

`CC(C)C(=O)NCCNC(=O)C(C)OCC(F)(F)F` (configuration not stated): the cytotoxicity at 10 µM was -5.56%. Under `CC(NC(=O)NCCCc1n[nH]c(N)c1C#N)c1ccc(Cl)cc1` (configuration not stated) stands -12.5%; under `Cc1nc(N2CCN(C(=O)c3ccccc3)CC2)c2c(n1)c(C)nn2C`, 15.7%; under `O=C(NCC1CCCO1)c1coc(Cn2cnc3ccccc32)n1` (configuration not stated), -3.67%. Under `CC(=O)N1CCC(C(=O)N2CCCC(Cc3cccc(C)n3)C2)CC1` (configuration not stated) stands -18.6%; under `CCCC(=O)Nc1ccc(CC(=O)N(CC)CC2CCCCO2)cc1` (configuration not stated), -9.24%; under `Cc1nccc(CN2CC[C@@]3(CCCN3Cc3ccccc3)[C@@H](O)C2)n1`, -6.05%. As to `CN(CC(=O)NCC(F)(F)F)Cc1cccc2c1OCCO2`, the cytotoxicity at 10 µM is -18.7%. On to `CC(C)c1ccn(C2(C(=O)O)CCN(c3ccncc3F)CC2)n1`, for which the cytotoxicity at 10 µM was -0.679%. In the case of `CN(Cc1cc[nH]n1)C(=O)c1cccc(CCC(C)(C)O)c1` it was -0.0174%; in that of `COCc1ccc(C(=O)N2CCC(c3cc4nccnc4[nH]3)CC2)cc1`, -39%.
